Results as given in ChEMBL document CHEMBL1139419, “Quantitative structure-activity relationship studies on nitrofuranyl anti-tubercular agents” (2008).
Converted amounts (≈) assume the structure as drawn.

System: Mycobacterium tuberculosis
Experiment: Antitubercular activity against Mycobacterium tuberculosis H37Rv assessed as drug level causing 90% growth inhibition after 7 days by microbroth dilution method
Assay type: functional
Conditions: for MIC: Mycobacterium tuberculosis, H37Rv, 168 h
Method in brief: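 Two-fold serial dilutions in 7H9 broth with 10% albumin-dextrose complex and 0.05% (v/v) Tween80, in round-bottom microtiter plates, with final concentrations starting at 200 μg/mL. Equal volume of H37Rv broth inoculum added. Incubated aerobically at 37°C for 7 days and read visually. MIC taken as the lowest concentration inhibiting 90% of growth relative to the no-drug control.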

Structure (SMILES): O=C(NCc1ccc(N2CCN(Cc3ccccc3)CC2)cc1)c1ccc([N+](=O)[O-])o1
- -logMIC: 2.4296
- MIC: 1.56 µg/mL (≈ 3.71 µM)

Structure (SMILES): O=C(NCc1ccc(N2CCS(=O)(=O)CC2)cc1)c1ccc([N+](=O)[O-])o1
- -logMIC: 0.8801
- MIC: 50 µg/mL (≈ 132 µM)

Structure (SMILES): O=C(NCc1ccc(N2CCCN(Cc3ccccc3)CC2)cc1)c1ccc([N+](=O)[O-])o1
- -logMIC: 3.0309
- MIC: 0.4 µg/mL (≈ 0.921 µM)

Structure (SMILES): CC(C)(C)OC(=O)N1CCN(c2ccc(CNC(=O)c3ccc([N+](=O)[O-])o3)cn2)CC1
- -logMIC: 5.7318
- MIC: 0.0008 µg/mL (≈ 0.00185 µM)

Structure (SMILES): CCOC(=O)N1CCN(c2ccc(CNC(=O)c3ccc([N+](=O)[O-])o3)cc2)CC1
- -logMIC: 4.8123
- MIC: 0.0062 µg/mL (≈ 0.0154 µM)

Structure (SMILES): O=C(NCc1ccco1)c1ccc([N+](=O)[O-])o1
- -logMIC: 1.5774
- MIC: 6.25 µg/mL (≈ 26.5 µM)

Structure (SMILES): CN1CCN(c2ccc3c(c2)CCN(C(=O)c2ccc([N+](=O)[O-])o2)C3)CC1
- -logMIC: 3.8697
- MIC: 0.05 µg/mL (≈ 0.135 µM)

Structure (SMILES): O=C(NCc1ccc(C(F)(F)F)cc1)c1ccc([N+](=O)[O-])o1
- -logMIC: 3.7983
- MIC: 0.05 µg/mL (≈ 0.159 µM)

Structure (SMILES): O=C(c1ccc([N+](=O)[O-])o1)N1CCC(Oc2ccc(OC(F)(F)F)cc2)CC1
- -logMIC: 5.6993
- MIC: 0.0008 µg/mL (≈ 0.002 µM)

Structure (SMILES): NC1CCN(c2ccc(CNC(=O)c3ccc([N+](=O)[O-])o3)cc2)C1 (configuration not stated)
- -logMIC: 2.6172
- MIC: 0.8 µg/mL (≈ 2.42 µM)

Structure (SMILES): COC(=O)NC(=O)c1ccc([N+](=O)[O-])o1
- -logMIC: 2.7286
- MIC: 0.4 µg/mL (≈ 1.87 µM)
